Measurements published in ChEMBL document CHEMBL5247630, “Rational design of the zonulin inhibitor AT1001 derivatives as potential anti SARS-CoV-2” (Eur J Med Chem, 2022).
pEC50, pIC50, pKd: −log10 of the molar value. Non-standard residues stand in square brackets, D forms with d. Residues, ends and D or L forms follow the SMILES beside them. *: point of attachment. Tic = O=C(O)[C@@H]1Cc2ccccc2CN1; Boc = CC(C)(C)OC(=O)*

Tests used:
Human betaherpesvirus 5 [1] = assay: Antiviral activity against HCMV Davis infected in HELF cells assessed as reduction in viral replication; assay type: functional, organism-based; conditions: Human betaherpesvirus 5, Davis
Human betaherpesvirus 5 [2] = assay: Antiviral activity against HCMV AD-169 infected in HELF cells assessed as reduction in viral replication; assay type: functional, organism-based; conditions: Human betaherpesvirus 5, AD-169, HELF
[3] = target: T1, Replicase polyprotein 1ab (Severe acute respiratory syndrome coronavirus 2, UniProt P0DTD1); assay: Inhibition of C-terminal His6-tagged recombinant SARS-CoV-2 MPro transfected in Escherichia coli BL21 (DE3) using Dabcyl-KTSAVLQSGFRKM-E(Edans)-NH2 as substrate preincubated for 15 mins followed by substrate addition measured after 30 mins by FRET assay
In short: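 Recombinant Mpro (20 nM final) was preincubated 15 min at room temperature with compound.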

[4] = target: T1, Replicase polyprotein 1ab; assay: Binding affinity to C-terminal His6-tagged recombinant SARS-CoV-2 MPro transfected in Escherichia coli BL21 (DE3) assessed as dissociation constant by Cheng-Prusoff equation analysis
SARS-CoV-2 [5] = assay: Antiviral activity against SARS-CoV-2 UC-1074 infected in African green monkey Vero cells assessed as reduction in virus-induced cytopathic effect incubated for 5 days by microscopic analysis; assay type: functional, organism-based; conditions: Severe acute respiratory syndrome coronavirus 2, UC-1074, Vero, 120 h
Human alphaherpesvirus 3 [6] = assay: Antiviral activity against thymidine kinase positive VZV OKA infected in HELF cells assessed as reduction in viral replication; assay type: functional, organism-based; conditions: Human alphaherpesvirus 3, OKA
Human alphaherpesvirus 3 [7] = assay: Antiviral activity against thymidine kinase deficient VZV 07-1 infected in HELF cells assessed as reduction in viral replication; assay type: functional, organism-based; conditions: Human alphaherpesvirus 3, 07-1, HELF
[8] = Cytotoxicity against HELF cells assessed as change in cell morphology; assay type: toxicity, cell-based; conditions: human
SARS-CoV-2 [9] = assay: Antiviral activity against SARS-CoV-2 RG2674 infected in African green monkey Vero cells assessed as reduction in virus-induced cytopathic effect incubated for 5 days by microscopic analysis; assay type: functional, organism-based; conditions: Severe acute respiratory syndrome coronavirus 2, RG2674, Vero, 120 h
SARS-CoV-2 [10] = assay: Antiviral activity against SARS-CoV-2 NVDBB-2220 infected in African green monkey Vero cells assessed as reduction in virus-induced cytopathic effect incubated for 5 days by microscopic analysis; assay type: functional, organism-based; conditions: Severe acute respiratory syndrome coronavirus 2, NVDBB-2220, Vero, 120 h
[11] = Cytotoxicity against African green monkey Vero cells assessed as change in cell morphology by microscopic analysis; assay type: toxicity, cell-based; conditions: chlorocebus sabaeus
In short: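 Vero CCL81 cells were run in parallel with the antiviral assay in DMEM 2% FCS for 5 days at 37 °C. The value is the minimum concentration causing a microscopically detectable change in cell morphology.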

Vero = assay: Cytotoxicity against African green monkey Vero cells assessed as reduction in cell growth by Coulter counter analysis; assay type: toxicity, cell-based; conditions: chlorocebus sabaeus
In short: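 Mock-infected Vero CCL81 cultures were treated with the compound dilution series in DMEM 2% FCS for 5 days at 37 °C.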

[12] = target: T1, Replicase polyprotein 1ab; assay: Binding affinity to C-terminal His6-tagged recombinant SARS-CoV-2 MPro expressed in Escherichia coli BL21 (DE3) assessed as dissociation constant by ITC assay
In short: (§1)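 E. coli BL21(DE3) Mpro, made untagged by 3C cleavage and SEC, was dialysed into 25 mM Tris-HCl pH 7.6, 20 mM NaCl, 1 mM TCEP. 20–25 µM protein in the cell was titrated with 160–250 µM compound at 28 °C, 0.5% DMSO on both sides, 2.5 µL injections every 180 s. One-site fit with stoichiometry fixed at 1 gave ΔH, ΔS and KD.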

[13] = target: Replicase polyprotein 1ab (Severe acute respiratory syndrome coronavirus 2) (UniProt P0DTD1); assay: Binding affinity to C-terminal His6-tagged recombinant SARS-CoV-2 MPro expressed in Escherichia coli BL21 (DE3) assessed as change in gibbs free energy by ITC assay
[14] = target: Replicase polyprotein 1ab (Severe acute respiratory syndrome coronavirus 2) (UniProt P0DTD1); assay: Binding affinity to C-terminal His6-tagged recombinant SARS-CoV-2 MPro expressed in Escherichia coli BL21 (DE3) assessed as change in entropy by ITC assay; in short: as §1
[15] = Stability of compound in PBS buffer at pH 7 at 25 to […] degreeC measured for 3 to 24 hrs by HPLC analysis; assay type: physicochemical; conditions: time 3-24 hrs
In short: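 Peptide at 0.3 mg/mL was held in PBS pH 7.0 at 25 °C and 37 °C for 24 h. The peptide peak area was followed by RP-HPLC on C18 with detection at 220 nm, sampled at 3, 6, 8 and 24 h.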

[16] = target: Replicase polyprotein 1ab (Severe acute respiratory syndrome coronavirus 2) (UniProt P0DTD1); assay: Binding affinity to C-terminal His6-tagged recombinant SARS-CoV-2 MPro expressed in Escherichia coli BL21 (DE3) assessed as change in enthalpy by ITC assay; in short: as §1

Compound | pEC50 (Human betaherpesvirus 5 [1]) | pEC50 (Human betaherpesvirus 5 [2]) | pIC50 [3] | pKd [4] | pEC50 (SARS-CoV-2 [5]) | pEC50 (Human alphaherpesvirus 3 [6]) | pEC50 (Human alphaherpesvirus 3 [7]) | MCC [8] [µM] | pEC50 (SARS-CoV-2 [9]) | pEC50 (SARS-CoV-2 [10]) | MCC [11] [µM] | CC50 (Vero) [µM] | pKd [12] | deltaG [13] [kcal/mol] | -TdeltaS [14] [kcal/mol] | Stability [15] | deltaH [16] [kcal/mol]
Nc1ccn(C[C@@H](CO)OCP(=O)(O)O)c(=O)n1 [CIDOFOVIR] | 6.60 | 5.97 | – | – | – | – | – | – | – | – | – | – | – | – | – | – | –
O=C[C@H](Cc1c[nH]cn1)NC(=O)[C@H](Cc1c[nH]cn1)NC(=O)[C@@H]1Cc2ccccc2CN1 (H-[Tic]-His-His-aldehyde) | – | – | 4.42 | 4.72 | – | – | – | – | – | – | – | – | – | – | – | – | –
Ac-GGVLVQPG-NH2 | – | – | – | – | 4.75 | – | – | – | – | – | – | – | – | – | – | – | –
O=c1[nH]c(=O)n([C@H]2C[C@H](O)[C@@H](CO)O2)cc1/C=C/Br [BRIVUDINE] | – | – | – | – | – | 6.77 | 5.34 | > 300 | – | – | – | – | – | – | – | – | –
CC(=O)NCC(=O)N[C@@H](Cc1ccc(O)cc1)C(=O)N[C@H](C=O)Cc1c[nH]cn1 (Ac-Gly-Tyr-His-aldehyde) | – | – | 3.70 | 4.00 | – | – | – | – | – | – | – | – | – | – | – | – | –
CC(=O)NCC(=O)N[C@@H](Cc1ccccc1)C(=O)N[C@H](C=O)Cc1c[nH]cn1 (Ac-Gly-Phe-His-aldehyde) | < 4.00 | < 4.70 | 5.60 | 5.90 | 4.18 | < 4.00 | < 4.00 | > 100 | < 4.00 | 4.39 | ≥ 100 | > 100 | 6.19 | -8.53 | 4.16 | Stable | -12.7
CC(C)(C)OC(=O)NCC(=O)N[C@@H](Cc1ccccc1)C(=O)N[C@H](C=O)Cc1c[nH]cn1 (Boc-Gly-Phe-His-aldehyde) | < 4.00 | < 4.70 | 5.19 | 5.49 | 4.30 | < 4.00 | < 4.00 | > 100 | 4.07 | 4.36 | ≥ 100 | > 100 | 6.35 | -8.77 | 5.78 | – | -14.5
